Source: PubChem (Broad Institute)
Hits are enriched below; roughly 4% of the tested compounds scored in any of these assays.
E-selectin induc = induces E-selectin expression in human endothelial cells | P16581 | HUVEC E-selectin immunofluorescence imaging; normalized: neutral wells 0, TNF-alpha wells 100 | activation, % at 7.58 µM | hit rate 0.37% among 260,000;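 active = mean E-selectin-positive cell signal at least 10% of the positive control, reached in at least 60% of replicates, without over 20% cell loss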
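Test system – human umbilical vein endothelial cells (HUVEC), E-selectin induction · Input – 3,000 HUVEC seeded per well · Buffer or medium – EGM-2, gelatin · Compound dosing – single-point compound dose · Detection – immunofluorescence imaging · Measure – percent E-selectin-positive cells · Controls – TNF-alpha high, DMSO low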
SIRT5 inh = sirtuin-5 (human) deacylase inhibition. Q9NXA8. Purified SirT5, succinyl-peptide AMC, trypsin-coupled fluorescence. inhibition, % at 15 µM. hit rate 1.1% among 330,000; in the data active = inhibition above about 15%
Target sequence (Q9NXA8 whole entry, looked up): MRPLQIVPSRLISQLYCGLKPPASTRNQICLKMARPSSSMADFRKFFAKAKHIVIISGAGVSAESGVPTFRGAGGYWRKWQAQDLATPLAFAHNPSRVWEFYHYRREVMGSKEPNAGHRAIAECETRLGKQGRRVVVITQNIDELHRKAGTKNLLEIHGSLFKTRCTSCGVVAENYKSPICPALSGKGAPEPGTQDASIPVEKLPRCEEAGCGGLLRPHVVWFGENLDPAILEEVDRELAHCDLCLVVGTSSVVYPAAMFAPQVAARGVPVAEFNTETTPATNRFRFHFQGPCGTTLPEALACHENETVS
rRNA inh HTS = selective bacterial rRNA inhibition in E. coli | E. coli WT GFP vs humanized-ribosome RFP mutants, fluorescence, 24 h; active compounds read low; DMSO median 0, no signal -100 | GFP signal change (wild-type ribosome), % (test concentration not listed) | hit rate 1.6% among 350,000 | AID 720706;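 active = significant combined selectivity score with lowered wild-type GFP, culture density cut under 30%, mutant RFP and density less affected; inactive = any of these conditions unmet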
FGF22 binding = shifts melting point of recombinant human FGF22. recombinant FGF22 thermal shift, SYPRO orange fluorescence; percent of sucrose octasulfate shift, DMSO zero. AID 651658. Q9HCT0. hit rate 1.5% among 340,000. activity (Tm shift, normalised), % at 9.99 µM;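 active = mean Tm shift, scaled 0 neutral to 100 positive control, at about 1.3% or above, every replicate too, limit read from the data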
Target sequence (Q9HCT0 whole entry, looked up): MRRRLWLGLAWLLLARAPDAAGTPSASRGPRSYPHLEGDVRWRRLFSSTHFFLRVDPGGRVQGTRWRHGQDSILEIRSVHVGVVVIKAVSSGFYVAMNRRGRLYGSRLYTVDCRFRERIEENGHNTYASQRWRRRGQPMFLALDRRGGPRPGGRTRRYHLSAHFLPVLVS
C2C12 statin = suppressors of simvastatin-induced myotoxicity in C2C12 myotubes; hit rate 0.78% among 330,000; ATP luminescence, 48 h; scaled: DMSO 0, geranylgeraniol control 100; rescue of ATP level, % at 7.49 µM;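 active = mean ATP rescue above about 67%, or every replicate alone reaching that limit, limit read from the data, passing the limit was not always enough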;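 also: myotubes were challenged with 10 µM simvastatin during compound exposure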
FN deposition inh = fibronectin deposition inhibition | hit rate 0.086% among 350,000 | AID 743247 | inhibition, % at 12.6 µM | AH1F fibroblasts, Alexa488-fibronectin deposition fluorescence, overnight;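 active = mean inhibition across replicates of 30% or more, regardless of how many single replicates reach that level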
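Material: AH1F fibroblasts assembling fluorescent fibronectin matrix; amount: 10000 AH1F cells/well; medium: DMEM, 2% serum; reagent: Alexa488-fibronectin, 24 nM final in well; dosing: single compound dose, delivered by pin transfer; incubation: 1 h adhesion, overnight exposure; detection: fluorescence after three HBSS washes, excitation 485 nm, emission 525 nm; measure: fibronectin deposition inhibition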
Numbers stand for hits; . = inactive; / = no result given; + = active, no number; ! = not active in a repeat.

SMILES | E-selectin induc | SIRT5 inh | rRNA inh HTS | FGF22 binding | C2C12 statin | FN deposition inh
COc1ccc(C)cc1NC(=O)Cc1c(C(=O)O)n(C)c2ccccc12 | . | . | . | . | . | .
O=C(Nc1ccccn1)c1ccc(Cl)c(S(=O)(=O)N2CCc3ccccc32)c1 | / | . | -28 | . | . | .
Cc1noc(C)c1S(=O)(=O)N(C)C[C@@H]1OCCCC[C@@H](C)Oc2ccc(NC(=O)NC(C)C)cc2C(=O)N([C@H](C)CO)C[C@H]1C | / | . | . | . | / | .
CO[C@@H]1CN(C)C(=O)c2ccc(NS(=O)(=O)c3ccc(F)cc3)cc2OC[C@@H](C)N(C(=O)NC(C)C)C[C@H]1C | . | . | . | . | . | .
O=C(CCCOc1ccc(Br)cc1)Nc1ccc(S(=O)(=O)N2CCOCC2)cc1 | . | . | . | . | / | .
Cc1ccc(C(=O)Nc2ncc([N+](=O)[O-])s2)cc1 | . | . | -52 | . | . | .
COc1cc(NC(=O)Cc2nn(C)c(=O)c3ccccc23)cc(OC)c1OC | / | . | . | . | . | /
O=C(N/N=C/c1ccccc1)c1cc(-c2ccc3c(c2)OCO3)n[nH]1 | / | . | -20 | . | . | .
CCOC(=O)N1CCN(C(=S)NC(=O)c2nn(C)cc2Br)CC1 | / | . | . | / | 125.0 | .
CC(C)N(C(=O)[C@H]1C[C@H](CC(=O)NCc2ccco2)C(=O)N2CCc3c([nH]c4cc(CCC(=O)N(C)C)ccc34)[C@]12C)C(C)C | . | 29.5 | . | . | . | .
O=C(CSc1nnc(Cn2cnc3ccccc32)o1)Nc1cccc2ccccc12 | / | / | / | / | . | .
CC(=O)N1[C@@H]2c3ccc(C4=CCCC4)c(=O)n3C[C@H]1[C@H](CO)[C@H]2C(=O)NC1CCCC1 | . | . | . | / | / | /
CCN(CCN(C)C)C(=O)Cn1ncc2c1-c1cc(C)ccc1OC2 | / | / | . | . | . | .
O=c1nccc(N/N=C/c2ccccc2)[nH]1 | / | 24 | . | . | . | .
O=C(O)C1=C[C@H](c2ccc3c(c2)Cc2ccccc2-3)C[C@H](OCCCCO)O1 | / | . | / | . | / | /
C[C@@H]1CN([C@@H](C)CO)C(=O)Cc2cc(NS(C)(=O)=O)ccc2O[C@H]1CN(C)S(=O)(=O)c1cn(C)cn1 | . | / | . | . | . | /
Cc1ccc(CCNC(=O)C(C)n2nc(C)c3c(C)n(-c4ccccc4)nc3c2=O)cc1 (centres undefined) | / | . | . | . | . | .
O=C(CSc1nnc(-c2ccco2)o1)Nc1c(F)cccc1F | . | . | . | . | . | .
CC(C)(C)N(Cc1ccccc1)C(=O)COC(=O)Cn1[nH]c(=O)c2ccccc2c1=O | . | / | . | . | . | .
CCOc1ccc(/C=N/Nc2ccccn2)cc1 | 30.9 | . | . | . | / | .
COc1cc(OC)c(OC)cc1/C=C/c1cc(C(F)(F)F)[nH]c(=O)n1 | . | . | . | 43 | . | .
COc1cc(/C=N/Nc2ncc(C(F)(F)F)cc2Cl)cc(OC)c1OC | . | . | . | 43 | / | .
[N-]=[N+]=Nc1ccccc1C[C@]1(C(=O)NCc2ccccc2)COC(c2ccc(OCCCO)cc2)=N1 | / | . | / | . | / | /
CCCc1nc(Cl)c(C#N)c2c1CCCC2 | . | 111.8 | . | . | / | .
COc1ccccc1-c1ccc(SCc2ccccc2F)nn1 | . | . | -35.7 | . | / | .
SMILES | E-selectin induc | SIRT5 inh | rRNA inh HTS | FGF22 binding | C2C12 statin | FN deposition inh
CO[C@@H](CN(C)S(=O)(=O)c1cccc(Cl)c1)[C@H](C)CN([C@@H](C)CO)S(=O)(=O)c1ccc(Cl)cc1 | . | . | . | . | . | .
Nc1c(Cl)cnc(C(Cl)(Cl)Cl)c1Cl | . | . | . | 43.3 | / | .
O=C(C[C@@H]1CC[C@@H]2[C@H](COC[C@@H](O)CN2Cc2cccc(C(F)(F)F)c2)O1)NCc1ccncc1 | . | . | . | . | . | .
COc1cccc(-c2ccc([C@H]3[C@@H](CO)N(C(C)=O)C34CN(C(C)=O)C4)cc2)c1 | . | . | . | . | / | /
C[C@H]1CN([C@@H](C)CO)S(=O)(=O)c2ccc(/C=C/c3ccccc3)cc2O[C@H]1CN(C)C(=O)C1CC1 | . | 15.1 | . | . | . | .
C[C@@H]1CN([C@H](C)CO)C(=O)Cc2cc(NS(=O)(=O)c3ccccc3)ccc2O[C@@H]1CN(C)Cc1ccc(C(=O)O)cc1 | . | . | . | . | . | .
CCOC(=O)C1CCN(C(=O)c2cc3c(=O)n4ccccc4nc3s2)CC1 | . | . | . | . | / | /
COc1ccc(NC(=O)Nc2ccc3c(c2)C(=O)N([C@H](C)CO)C[C@H](C)[C@@H](CN(C)S(=O)(=O)c2cccs2)OCCCC[C@@H](C)O3)cc1 | . | 19 | . | . | / | /
CCOc1ccccc1N1CC(C(=O)Nc2c(C)n(C)n(-c3ccccc3)c2=O)CC1=O (centres undefined) | . | . | . | 43.3 | / | .
COC(=O)COc1ccc2c(c1)O/C(=C\c1cccc([N+](=O)[O-])c1)C2=O | . | . | . | . | . | .
O=C(COC(=O)c1ccccc1C(=O)c1ccc(Cl)cc1)NCCc1ccccc1 | . | . | -29.2 | . | / | .
C[C@H](CO)N1C[C@H](C)[C@H](CN(C)S(=O)(=O)c2ccc(Cl)cc2)Oc2ccc(N(C)C)cc2CC1=O | / | . | . | . | . | /
Cc1nccn1-c1ccc(C(F)(F)F)cc1[N+](=O)[O-] | . | . | . | 43 | . | .
NC(=O)c1cc(C(=O)Cc2ccccc2)c[nH]1 | / | . | . | . | . | .
CC(C)Cc1nnc(NC(=O)CSc2nc(N)cc(=O)[nH]2)s1 | / | / | / | / | . | +
CN(C)C(=O)C[C@H]1CC[C@H](NC(=O)C2CC2)[C@H](CO)O1 | . | . | . | . | . | .
O=C1/C(=C\c2cccc(O)c2)SC(=S)N1Cc1ccccc1 | . | . | -20.0 | . | . | .
CC(C)NC(=O)N(C)C[C@@H]1OCCCC[C@H](C)Oc2ccc(NC(=O)Nc3ccc(C(F)(F)F)cc3)cc2C(=O)N([C@@H](C)CO)C[C@H]1C | / | . | . | . | / | .
O=C(NCC(c1cccnc1)N1CCN(c2ccc(F)cc2)CC1)c1ccc2c(c1)OCO2 (centres undefined) | / | / | / | / | 120.5 | /
C/C=C/c1cnc2c(c1)C(=O)N([C@H](C)CO)C[C@H](C)[C@H](CN(C)C(=O)C1CCOCC1)O2 | . | . | . | . | . | /
C[C@@H]1CN([C@H](C)CO)S(=O)(=O)c2ccc(-c3ccccc3)cc2O[C@H]1CN(C)S(C)(=O)=O | 57.6 | . | . | . | . | .
COc1ccc(N2CCN(S(=O)(=O)c3ccc(OC)cc3)CC2)cc1 | / | . | . | . | . | /
